Laboratory results reported in ChEMBL document CHEMBL1134394, “Synthesis and biological activity of aminoguanidine and diaminoguanidine analogues of the antidiabetic/antiobesity agent 3-guanidinopropionic acid” (2001).
Where “and” joins values, the source holds several entries; their conditions need not be identical. Equal entries are not always repeated.

Legend:
[1] = In vivo blood glucose was determined in obese, hyperglycemic, hyperinsulinemic, insulin-resistant KKAy mice after a dose of 500 mg/kg for 4 days; format: functional, Mus musculus
[2] = Inhibition of creatine transport was assessed from Percent inhibition of [C14] creatine uptake; format: functional; parameters: concentration or dose not given beside the values; conditions: dose or concentration not given here
[3] = target: Creatine kinase M-type (Homo sapiens) (UniProt P06732); assay: Reaction rate of creatine kinase activity is determined at 1 mM concentration
Chain of Creatine kinase M-type (Homo sapiens) (P06732 whole entry): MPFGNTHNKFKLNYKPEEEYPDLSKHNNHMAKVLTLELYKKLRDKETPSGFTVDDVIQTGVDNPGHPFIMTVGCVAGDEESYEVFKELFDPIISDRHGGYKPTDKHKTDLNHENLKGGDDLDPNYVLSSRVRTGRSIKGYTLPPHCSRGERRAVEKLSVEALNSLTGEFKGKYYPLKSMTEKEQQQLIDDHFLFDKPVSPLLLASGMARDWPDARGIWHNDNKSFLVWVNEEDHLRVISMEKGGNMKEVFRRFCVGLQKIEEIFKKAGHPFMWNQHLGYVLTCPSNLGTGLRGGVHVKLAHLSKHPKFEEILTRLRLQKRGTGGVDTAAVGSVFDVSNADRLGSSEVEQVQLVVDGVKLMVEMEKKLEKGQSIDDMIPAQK

[4] = species: Mus musculus; assay: Average daily dose was determined in ob/ob mice(0); format: functional
[5] = species: Mus musculus; assay: Initial body weight was determined in ob/ob mice (control=55+/-1); format: functional
[6] = tested on: Mus musculus; assay: Terminal blood glucose level was determined in ob/ob mice after oral administration for two weeks (control = 226+/-29); format: functional
In short: (§1)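 ob/ob mice on Purina 5015 chow, given drug as admixture in milled chow for 14 days. Intake measured from food-bowl weight change. Blood from retro-orbital sinus, heparinized, kept on ice and analyzed promptly. Blood glucose measured before and after treatment. Group sizes 8–15, housed at 21 °C on 12 h light–dark cycle; two-way ANOVA, Student–Newman–Keuls post hoc.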

[7] = species: Mus musculus; assay: Initial blood glucose level was determined in ob/ob mice (control=228+/-19); format: functional; in short: as §1
[8] = tested on: Mus musculus; assay: Terminal fat body weight was determined in ob/ob mice after oral administration for two weeks (control = 28+/-0.9); format: functional
[9] = tested on: Mus musculus; assay: Terminal lean body weight was determined in ob/ob mice after oral administration for two weeks (control = 25+/-1); format: functional
[10] = target: Creatine kinase M-type (Homo sapiens) (UniProt P06732); assay: Reaction rate of creatine kinase activity is determined at 100 mM concentration (relative to creatine)
[11] = tested on: Mus musculus; assay: Average daily food consumption was determined in ob/ob mice after oral administration for two weeks (control = 90+/-3); format: functional
[12] = tested on: Mus musculus; assay: Terminal body weight was determined in ob/ob mice after oral administration for two weeks (control = 53+/-1); format: functional
[13] = target: Creatine kinase M-type (Homo sapiens) (UniProt P06732); assay: Reaction rate of creatine kinase was determined (relative to creatine)
[14] = tested on: Mus musculus; assay: In vivo blood glucose was determined in obese,hyperglycemic,hyperinsulinemic,insulin-resistant KKAy mice after a dose of 500 mg/kg for 4 days; format: functional
In short: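 KKAy mice (obese, hyperinsulinemic) grouped into treated and control (n = 6) after pretest glucose on an Alpkem autoanalyzer. Compound given in food at 500 mg/kg for 4 days, then nonfasting blood glucose measured. Result expressed as treated/control (T/C). Wilcoxon rank-sum test applied when T/C < 0.80.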

[15] = species: Mus musculus; assay: Average daily dose was determined in ob/ob mice(control=0); format: functional
[16] = target: Creatine kinase M-type (Homo sapiens) (UniProt P06732); assay: Reaction rate of creatine kinase was determined at 50 mM concentration (relative to creatine)
[17] = tested on: Rhesus monkey; assay: Post-prandial plasma insulin was determined in insulin-resistant Rhesus monkeys after a treatment sequence of placebo followed by a dose of 10 mg/kg/day; format: functional, organism-based; conditions: Cercopithecidae
In short: (§2)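 Insulin-resistant rhesus monkeys (ovariectomized females, 15–30 years) dosed orally once daily around 8 a.m., drug dissolved in diet orange soda and drunk voluntarily from a syringe tip. Sequence: placebo, 10 mg/kg/day, placebo, 3 mg/kg/day; placebo phases averaged. Meal tolerance test in conscious animals: glucose and insulin after overnight fast and for 3 h after a liquid meal. Insulin by double-antibody RIA (125I-porcine insulin tracer, human insulin standard); repeated-measures ANOVA, Tukey post hoc.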

[18] = tested on: Rhesus monkey; assay: Post-prandial plasma insulin was determined in insulin-resistant Rhesus monkeys after a treatment sequence of placebo followed by a dose of 3 mg/kg/day; format: functional, organism-based; conditions: Cercopithecidae; in short: as §2
[19] = tested on: Rhesus monkey; assay: Fasting plasma insulin was determined in insulin-resistant Rhesus monkeys after a treatment sequence of placebo followed by a dose of 3 mg/kg/day; format: functional, organism-based; conditions: Cercopithecidae
In short: (§3)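 Ovariectomized female rhesus monkeys aged 15–30 y, with fasting insulin and glucose elevated over the colony norm. Compound dissolved in diet orange soda and drunk voluntarily from a syringe once daily at ~8:00 a.m. Sequence: placebo, 10 mg/kg/day, placebo, 3 mg/kg/day; placebo phases averaged. Overnight fast. Insulin by double-antibody RIA (guinea pig anti-human insulin, 125I-porcine insulin tracer, human insulin standard). Repeated-measures ANOVA, Tukey post hoc.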

[20] = tested on: Rhesus monkey; assay: Fasting plasma glucose was determined in insulin-resistant Rhesus monkeys after a treatment sequence of placebo followed by a dose of 3 mg/kg/day; format: functional, organism-based; conditions: Cercopithecidae; in short: as §2
[21] = tested on: Rhesus monkey; assay: Fasting plasma insulin was determined in insulin-resistant Rhesus monkeys after a treatment sequence of placebo followed by a dose of 10 mg/kg/day; format: functional, organism-based; conditions: Cercopithecidae; in short: as §3

| SMILES | MISS T/C [1] | further results |
| --- | --- | --- |
| N/N=C(\NN)N[C@@H](Cc1ccccc1)C(=O)O | 0.88 | – |
| CN(CC(=O)O)C(=N)N | – | inhibition [2]: 92%; Reaction rate [3]: 100 |
| N=C(N)NCCC(=O)O [OMPENACLID] | – | Dose [4]: 377 mg/kg; inhibition [2]: 97%; Body weight [5]: 54 g; Blood glucose [6]: 147 mg/dL; Blood glucose [7]: 229 mg/dL; Body weight [8]: <24 g; Body weight [9]: 24 g; Reaction rate [10]: 2.4; Food intake [11]: 75 g/kg; Body weight [12]: 48 g |
| N=C(NN)NNCC(=O)O | – | Reaction rate [13]: 0; inhibition [2]: 26%; Body weight [5]: 52 g; Blood glucose [6]: <85 mg/dL; Blood glucose [7]: 226 mg/dL; Body weight [8]: <20 g; Body weight [9]: <22 g; Food intake [11]: 81 g/kg; blood glucose treated/control ratio [14]: 0.69; Body weight [12]: <43 g; Dose [15]: 406 mg/kg |
| CN(NC(=NCC(=O)O)NN(C)C(=O)OC(C)(C)C)C(=O)OC(C)(C)C | 0.85 | – |
| Cl.Cl.N/C(CNCCC(=O)O)=N\O | 1 | – |
| Cl.Cl.N=C(N)CNCCC(=O)O | 0.96 | – |
| N/C(=N\N=C\C(=O)O)N/N=C/C(=O)O | 0.88 | – |
| COC(=O)NNC(=NCC(=O)O)NNC(=O)OC | 0.92 | – |
| N=C(N)N(N)CC(=O)O | 1.04 | – |
| NNC(=NCCCC(=O)O)NN | 0.93 | – |
| CC(C)(C)OC(=O)NCCNC(=NCC(=O)O)NCCNC(=O)OC(C)(C)C | 0.9 | – |
| NN1CCNN=C1NCC(=O)O | 0.77 | – |
| NNc1nncc(O)n1 | 0.84 | – |
| Cl.Cl.N=C(CN)NCCC(=O)O | 0.97 | – |
| C[C@@H](N=C(NN)NN)C(=O)O | 0.66 | – |
| CC1=NN=C(NCC(=O)O)NN1 | 0.97 | – |
| CC/C(=N\N=C(N)N)C(=O)O.Cl | 0.77 | – |
| N=C(N)/N=C(\N)NCCS(=O)O | 0.92 | – |
| CC(C)(C)OC(=O)NNC(=NCC(=O)O)NNC(=O)OC(C)(C)C | 0.86 | – |
| Cl.NCCNC(=NCC(=O)O)NCCN | 0.86 | – |

| SMILES | MISS T/C [1] | further results |
| --- | --- | --- |
| N=C(N)N/N=C(/C(=O)O)c1ccccc1 | 1.04 | – |
| N/N=C(/NCC(=O)O)Nc1cc[nH]n1 | 0.89 | – |
| CCCCCC/C(=N\N=C(N)N)C(=O)O | 0.73 | – |
| O=C(O)CN=C(NCCO)NCCO | 1.07 | – |
| Cl.Cl.N=C(N)CNCC(=O)O | 1.18 | – |
| N/N=C(/NCC(=O)O)NN1CCOCC1 | 1 | – |
| N=C(N)NNCCC(=O)O | 1.11 | – |
| N/N=C(/NCC(=O)O)NNC(N)=O | 0.86 | – |
| Cl.Cl.N/C(CNCC(=O)O)=N\O | 0.88 | – |
| C/C(=N\N=C(N)N)C(=O)O.Cl | 0.9 | – |
| NC(=O)NNC(=NCC(=O)O)NNC(N)=O | 0.86 | – |
| N/N=C(\NN)N[C@H](C(=O)O)c1ccccc1 | 1.06 | – |
| CC(C)[C@H](N=C(NN)NN)C(=O)O | 0.56 | – |
| Cl.NC1=NC(=O)CNN1 | 1.08 | – |
| N/N=C(/NCC(=O)O)NNc1ccccn1 | 0.91 | – |
| Nc1nncn1NCC(=O)O | 0.96 | – |
| O=C(O)CNC1=NNC(=O)NN1 | 1.04 | – |
| CN(/N=C/C(=O)O)C(=N)N | 0.95 | – |
| Cc1cc(C)n(NC(=NCC(=O)O)Nn2nc(C)cc2C)n1 | 1 | – |
| NNC(=NCC(=O)O)NN | – | Reaction rate [13]: 0.1; inhibition [2]: 88%; blood glucose treated/control ratio [14]: 0.23 |
| N=C(N)N/N=C(\Cc1ccccc1)C(=O)O | 0.68 | – |

| SMILES | MISS T/C [1] | further results |
| --- | --- | --- |
| Cl.Cl.NCC(CN)CCC(=O)O | 0.84 | – |
| N=C(N)NNC(C(=O)O)c1ccccc1 (stereo not drawn) | 1.11 | – |
| N=C(N)NCC(=O)O [GUANIDINO ACETATE] | <0.62 | – |
| Nc1nncc(O)n1 | 0.98 | – |
| N=C(N)N/N=C/C(=O)O | <0.52 | – |
| Cl.NNC1=NC(=O)CNN1 | 1 | – |
| CCOC(=O)CC/N=C(\N)N=C(N)N.Cl.Cl | 1.06 | – |
| CN(C)/N=C(\NN)NCC(=O)O | 0.8 | – |
| CC(=O)NNC(=NCC(=O)O)NNC(C)=O | 0.84 | – |
| O=C(O)/C=N/NC1=NCCN1 | 1.01 | – |
| N=C(N)/N=C(\N)NCC(=O)O | 1.01 | – |
| N=C(N)/N=C(\N)NCCC(=O)O | 0.88 | – |
| Nc1nccn1NCC(=O)O | 0.99 | – |
| CN(C)CCNC(=NCC(=O)O)NCCN(C)C | 0.95 | – |
| CN1NC(=O)CN=C1NN | 1.16 | – |
| CC(C)(C)OC(=O)NCC/N=C(\NN)NCC(=O)O | 0.81 | – |
| COC(=O)/C=N/N=C(N)N | 1.16 | – |
| N=C(NN)NCCCC(=O)O | 1.14 | – |
| N/C(=N/NCC(=O)O)N/N=C/c1ccccc1 | 0.89 | – |
| N=C(NN)NCCC(=O)O | 0.83 | – |
| C[C@H](N=C(NN)NN)C(=O)O | 0.57 | – |

| SMILES | MISS T/C [1] | further results |
| --- | --- | --- |
| CC(C)=NNC(=N)NNCC(=O)O | 0.98 | – |
| N/N=C(\NCCO)NCC(=O)O | 1.01 | – |
| NNC(=NCCC(=O)O)NN | 0.78 | – |
| N=C(NN)NCC(=O)O | 0.51 | Body weight [5]: 52 g; Blood glucose [6]: 97 mg/dL; Blood glucose [7]: 227 mg/dL; Body weight [8]: 23 g; Body weight [9]: 23 g; Food intake [11]: 87 g/kg; Body weight [12]: 46 g; Dose [15]: 436 mg/kg |
| N=C(NCCN)NCC(=O)O | 0.99 | – |
| N=C(N)/N=C(\N)NCCCC(=O)O | 1.05 | – |
| CNC(=N)N/N=C/C(=O)O | 0.94 | – |
| COC(=O)CC/N=C(\N)C(=N)N.Cl.Cl | 1 | – |
| Cl.Cl.N=C(CN)NCC(=O)O | 0.95 | – |
| N=C(N)NNCC(=O)O | – | Reaction rate [16]: 0.24; inhibition [2]: 36%; blood glucose treated/control ratio [14]: <0.61 |
| N/N=C(\N)N(N)CC(=O)O | – | Reaction rate [13]: 0; AUC [17]: 30 mU min dl-1; Body weight [5]: <59 g; Blood glucose [6]: <57 mg/dL; Blood glucose [7]: 228 mg/dL; AUC [18]: 38 mU min dl-1; Body weight [8]: <22 g; Body weight [9]: <22 g; Food intake [11]: <52 g/kg; Plasma insulin [19]: 41 uU ml-1; blood glucose treated/control ratio [14]: <0.43; Body weight [12]: <44 g; Plasma glucose [20]: 81 mg/dL and < 64 mg/dL; Plasma insulin [21]: 35 uU ml-1; Dose [15]: 26 mg/kg |
| CC(C)NNC(=N)NNCC(=O)O | 0.9 | – |
| N/C(=N/CC(=O)O)NO | 1.06 | – |
| Cl.O=C(O)/C=N/Nc1ccccn1 | <0.73 | – |
| COC(=O)CNN=C(N)N.Cl | 1.12 | – |
| N=C(N)C(=N)NCC(=O)O | 1.08 | – |
| CCC(NN=C(N)N)C(=O)O (stereo not drawn) | 1.08 | – |
| Cl.Cl.N=C(N)C(=N)NCCC(=O)O | 1.1 | – |
| N=C(N)NNC(Cc1ccccc1)C(=O)O (stereo not drawn) | 0.87 | – |
